Here are results for 23 compounds from ChEMBL document CHEMBL4834441, “Design, synthesis and biological evaluation of a series of iron and copper chelating deferiprone derivatives as new agents active against Candida albicans” (Bioorg Med Chem Lett, 2021).

≈ marks a conversion by molar mass, not a printed value. Calls of active or inactive are those of the source.

Series [1] relates to Candida albicans. The series can be described thus: Antifungal activity against Candida albicans ATCC 10231. It counts as functional. In a few lines:
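Planktonic C. albicans ATCC 10231 cells; compounds tested up to 128 μg/mL. MIC50 defined as lowest concentration producing 50% growth inhibition; three independent experiments, each in triplicate, values given as median.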

In series [2] the test system is Candida albicans. As to the kind of experiment: Antibiofilm activity against Candida albicans ATCC 10231 assessed as inhibition of biofilm formation. It is filed as functional. In a few lines:
(§1)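 C. albicans ATCC 10231 biofilm, tested during formation and as mature (48 h) biofilm; compounds tested up to 128 μg/mL. BMIC50 taken as lowest concentration giving 50% decrease of biofilm relative to untreated growth control; three independent experiments in triplicate, median reported.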

Series [3] relates to Candida albicans. As to the kind of experiment: Antibiofilm activity against Candida albicans ATCC 10231 assessed as reduction in mature biofilm. It is filed as functional. In short, it runs like this:
as §1

Series [4] can be described thus: Toxicity in Galleria mellonella larvae assessed as survival at 64 ug/ml measured after 72 hrs relative to control. The note with it: at 64 µg/mL. In short, it runs like this:
(§2)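 G. mellonella larvae were injected with 20 μL of compound in sterile water containing less than 1% v/v DMSO, into the last left pro-leg. Doses were 32–512 µg/mL. Survival was scored at 24, 48 and 72 h and is given as the mean percentage of three independent experiments.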

Series [5] can be described thus: Toxicity in Galleria mellonella larvae assessed as survival at 128 ug/ml measured after 72 hrs relative to control. The note with it: at 128 µg/mL. In a few lines:
as §2

The test system of series [6] is Candida albicans. The series can be described thus: Antibiofilm activity against Candida albicans ATCC 10231 assessed as inhibition of biofilm formation in presence of Fe3+. It counts as functional, organism-based. The settings on record: dose 8-128 µg/ml. In a few lines: (§3)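 C. albicans ATCC 10231 biofilm-formation assay run in culture medium enriched with increasing concentrations of Fe3+ or Cu2+. BMIC50 is the lowest drug concentration giving a 50% decrease of biofilm relative to the untreated growth control. Three independent experiments in triplicate; data reported as percentage of inhibition ± standard deviation.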

Series [7] in a line: Toxicity in Galleria mellonella larvae assessed as survival at 256 ug/ml measured after 48 hrs relative to control. The note with it: at 256 µg/mL. In a few lines: as §2
A short description of series [8]: Toxicity in Galleria mellonella larvae assessed as survival at 64 ug/ml measured after 24 hrs relative to control. The settings on record: at 64 µg/mL. In short, it runs like this:
as §2

Series [9] can be described thus: Toxicity in Galleria mellonella larvae assessed as survival at 32 ug/ml measured after 24 hrs relative to control. The settings on record: at 32 µg/mL. In a few lines: as §2
Series [10] can be described thus: Toxicity in Galleria mellonella larvae assessed as survival at 512 ug/ml measured after 24 hrs relative to control. The settings on record: at 512 µg/mL. In a few lines: as §2
The nature of series [11]: Toxicity in Galleria mellonella larvae assessed as survival at 512 ug/ml measured after 72 hrs relative to control. The settings on record: at 512 µg/mL. In short, it runs like this: as §2
A short description of series [12]: Metal chelating activity assessed as Cu2+-compound complex formation by UV-visible spectrophotometry. In a few lines:
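UV–Vis spectroscopic titration of the ligand with Cu2+. The stability constant was calculated from the spectra once the 1:1 stoichiometry was known, and is reported as logKstab ±.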

For series [13], the system named is Candida albicans. The series can be described thus: Antibiofilm activity against Candida albicans ATCC 10231 assessed as inhibition of biofilm formation in presence of Cu2+. It is filed as functional, organism-based. The note with it: dose 8-128 µg/ml. In short, it runs like this:
as §3

Series [14] in a line: Toxicity in Galleria mellonella larvae assessed as survival at 32 ug/ml measured after 48 hrs relative to control. The note with it: at 32 µg/mL. In short, it runs like this:
as §2

Series [15] can be described thus: Metal chelating activity assessed as Fe3+-compound complex formation by UV-visible spectrophotometry. In a few lines:
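Stoichiometry of ligand–Fe3+ complex found by Job's method of continuous variations from UV titration spectra, Job's plot read at 302 nm; stability constant (logKstab) then calculated by UV–Vis spectroscopy for the determined stoichiometry.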

Series [16] in a line: Metal chelating activity assessed as stoichiometry ratio of 1:1 for Fe3+-compound complex formation by UV-visible spectrophotometry.
A short description of series [17]: Toxicity in Galleria mellonella larvae assessed as survival at 128 ug/ml measured after 48 hrs relative to control. The note with it: at 128 µg/mL. In a few lines:
as §2

Series [18] in a line: Metal chelating activity assessed as stoichiometry ratio of 1:1 for Cu2+-compound complex formation by UV-visible spectrophotometry.
Series [19] in a line: Toxicity in Galleria mellonella larvae assessed as survival at 256 ug/ml measured after 24 hrs relative to control. The settings on record: at 256 µg/mL. In short, it runs like this:
as §2

Series [20] can be described thus: Toxicity in Galleria mellonella larvae assessed as survival at 512 ug/ml measured after 48 hrs relative to control. The settings on record: at 512 µg/mL. In a few lines:
as §2

Series [21] in a line: Toxicity in Galleria mellonella larvae assessed as survival at 64 ug/ml measured after 48 hrs relative to control. The note with it: at 64 µg/mL. In short, it runs like this:
as §2

Series [22] is described as follows: Toxicity in Galleria mellonella larvae assessed as survival at 32 ug/ml measured after 72 hrs relative to control. The settings on record: at 32 µg/mL. In a few lines:
as §2

Series [23] in a line: Toxicity in Galleria mellonella larvae assessed as survival at 128 ug/ml measured after 24 hrs relative to control. The settings on record: at 128 µg/mL. In short, it runs like this:
as §2

Series [24] is described as follows: Toxicity in Galleria mellonella larvae assessed as survival at 256 ug/ml measured after 72 hrs relative to control. The settings on record: at 256 µg/mL. In a few lines: as §2

One may read the MIC50 as the lowest concentration that inhibits either 50% of growth or 50% of the strains tested, depending on the study. A low value points to greater potency. In turn, `Cc1c(OCc2ccccc2)c(=O)ccn1CCCCNC(=O)C(C)c1ccc(C(=O)c2ccccc2)cc1` (centres undefined) had an MIC50 in series [1] of over 128 mg/L. Moreover, the MBIC50 in [2] and in series [3] was over 128 µg/mL throughout.

Consider `Cc1c(O)c(=O)ccn1CCCCc1ccccc1.Cl`, for which the survival at 72 h in [4] turned out to be 100%; in series [5] it was 100%; in series [11] it was 86%; in [22], 100%; in series [24] it was 100%. In addition, the inhibition entry in [6] and in series [13] was “Dose-Dependent Effect” throughout. Further, the survival at 48 h in [7] was 100%; in series [14], 100%; in [17] it was 100%; in series [20], 96%; in series [21] it was 100%. Besides, the survival at 24 h in series [8], in [9], in series [10], in series [19] and in [23] was 100% in each case. In [1], the MIC50 turned out to be 16 mg/L. Besides, the result in [12], in [15], in series [16] and in series [18] was Active. For the same compound, the values for the MBIC50 in [2] and in [3] were 16 µg/mL and over 128 µg/mL, respectively.

As to `Cc1c(O)c(=O)ccn1C` [DEFERIPRONE], in series [1], the MIC50 was found to be 128 mg/L (≈ 920 µM). For the same compound, the MBIC50 in series [2] worked out at 32 µg/mL; in series [3], 128 µg/mL.

Regarding `Cc1c(OCc2ccccc2)c(=O)ccn1CCCCNC(=O)C(C)c1ccc(CC(C)C)cc1` (centres undefined), the MIC50 in series [1] is over 128 mg/L. For the same compound, the outcome in [15] was Active. The MBIC50 is 32 µg/mL in series [2] and over 128 µg/mL in series [3].

In the case of `Cc1c(O)c(=O)ccn1CCCCNC(=O)Cc1ccccc1`, in [1], the MIC50 was over 128 mg/L. The MBIC50 in series [2] and in series [3] was over 128 µg/mL each time.

Consider `Cc1c(OCc2ccccc2)c(=O)ccn1CCCCCCn1ccc(=O)c(OCc2ccccc2)c1C`, for which the MIC50 in [1] is over 128 mg/L. Also, the MBIC50 in series [2] and in series [3] was over 128 µg/mL each time.

With `Cc1c(O)c(=O)ccn1CCCCNC(=O)C(C)c1ccc(CC(C)C)cc1` (centres undefined), the MIC50 in series [1] is 4 mg/L (≈ 10.4 µM). The result in [12] and in series [15] was Active. Moreover, the MBIC50 in series [2] was 128 µg/mL; in [3] it was over 128 µg/mL.

`Cc1c(OCc2ccccc2)c(=O)ccn1CCCCCn1ccc(=O)c(OCc2ccccc2)c1C` yielded an MIC50 in series [1] of over 128 mg/L. In addition, the MBIC50 in series [2] and in series [3] was over 128 µg/mL in each case.

`Cc1c(O)c(=O)ccn1CCCCCCn1ccc(=O)c(O)c1C.Cl.Cl`: the MIC50 in series [1] was over 128 mg/L. In addition, the MBIC50 in series [2] and in series [3] was over 128 µg/mL each time.

Regarding `COc1ccccc1Cn1ccc(=O)c(O)c1C.Cl`, in series [1], the MIC50 is over 128 mg/L. For the same compound, the MBIC50 in series [2] and in series [3] was over 128 µg/mL each time.

On to `Cc1c(OCc2ccccc2)c(=O)ccn1CCCc1ccccc1`, for which, in [1], the MIC50 was over 128 mg/L. The MBIC50 in [2] and in [3] was over 128 µg/mL throughout.

The compound `Cc1c(O)c(=O)ccn1CCCCNC(=O)Cc1ccc(CC(C)C)cc1` came in with an MIC50 in series [1] of 8 mg/L (≈ 21.6 µM). Further, the MBIC50 in series [2] is 64 µg/mL; in series [3], 128 µg/mL.

`Cc1c(OCc2ccccc2)c(=O)ccn1CCCCNC(=O)Cc1ccccc1` had an MIC50 in [1] of over 128 mg/L. Further, the MBIC50 in series [2] and in [3] was over 128 µg/mL each time.

Take `Cc1c(O)c(=O)ccn1CCCc1ccccc1.Cl`: the MIC50 in [1] stood at 32 mg/L. The values for the MBIC50 in series [2] and in series [3] were 32 µg/mL and over 128 µg/mL, respectively.

In turn, `COc1ccccc1Cn1ccc(=O)c(OCc2ccccc2)c1C` came in with an MIC50 in series [1] of over 128 mg/L. Moreover, the MBIC50 in [2] and in series [3] was over 128 µg/mL in each case.

With `Cc1c(O)c(=O)ccn1CCCCn1ccc(=O)c(O)c1C.Cl.Cl`, in series [1], the MIC50 was over 128 mg/L. The MBIC50 in series [2] and in series [3] was over 128 µg/mL each time.

In series [1], `Cc1c(OCc2ccccc2)c(=O)ccn1CCCCNC(=O)Cc1ccc(CC(C)C)cc1` yielded an MIC50 of over 128 mg/L. In addition, the figures for the MBIC50 in series [2] and in series [3] were 64 µg/mL and over 128 µg/mL, respectively.

In [1], `Cc1c(O)c(=O)ccn1CCCCCn1ccc(=O)c(O)c1C.Cl.Cl` came in with an MIC50 of over 128 mg/L. The MBIC50 in [2] was 128 µg/mL; in [3], over 128 µg/mL.

As for `Cc1c(OCc2ccccc2)c(=O)ccn1CCCCn1ccc(=O)c(OCc2ccccc2)c1C`, the MIC50 in series [1] was over 128 mg/L. Besides, the MBIC50 was 128 µg/mL in series [2] and over 128 µg/mL in series [3].

In turn, `Cc1c(O)c(=O)ccn1CCCCNC(=O)C(C)c1ccc(C(=O)c2ccccc2)cc1` (centres undefined) had an MIC50 in series [1] of over 128 mg/L. For the same compound, the figures for the MBIC50 in series [2] and in series [3] were 128 µg/mL and over 128 µg/mL, respectively.

Consider `Cc1c(OCc2ccccc2)c(=O)ccn1CCCCc1ccccc1`, for which the MIC50 in [1] was over 128 mg/L. Also, in series [15], the result was Active. In addition, the MBIC50 in series [2] and in [3] was over 128 µg/mL throughout.

Consider `Cc1c(OCc2ccccc2)c(=O)ccn1CCCn1ccnc1`, for which the MIC50 in [1] was over 128 mg/L. In addition, the MBIC50 in series [2] and in series [3] was over 128 µg/mL throughout.

In series [1], `Cc1c(O)c(=O)ccn1CCCn1ccnc1.Cl` yielded an MIC50 of over 128 mg/L. Besides, the MBIC50 in series [2] and in series [3] was over 128 µg/mL throughout.
